The values below come from ChEMBL document CHEMBL1155470, “Colloid formation by drugs in simulated intestinal fluid” (J Med Chem, 2010).

A short description of series [1]: Colloidal aggregation in fed state simulated intestinal fluid at 550 uM by dynamic light scattering-based beads autocorrelation assay in presence of 2.75% DMSO. The class given is physicochemical. The conditions noted are these: simulated gi fluid. The method in brief:
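FeSSIF samples examined by DLS (826.6 nm laser, 90° detector, room temperature), comparing autocorrelation curves with blank FeSSIF. The micelle background was checked with 200 nm calibration beads diluted in FeSSIF. Drug samples were made by diluting DMSO stocks into filtered FeSSIF (15 mM taurocholate, 3.75 mM lecithin).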

Series [2] addresses T1, Cruzipain (Trypanosoma cruzi, UniProt P25779). The series is described as follows: Inhibition of Trypanosoma cruzi cruzaine preincubated for 5 mins before substrate addition by fluorescence assay in absence of Triton X-100.
The nature of series [3]: Colloidal aggregation in fed state simulated intestinal fluid by dynamic light scattering assay in presence of 2.75% DMSO. In kind it is physicochemical. The conditions noted are these: simulated gi fluid. The method in brief:
(§1)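 Concentrated DMSO stocks diluted into filtered FeSSIF: blank FeSSIF plus 15 mM sodium taurocholate and 3.75 mM lecithin, dissolved at 37 °C. Final DMSO 1% unless otherwise noted. Particle size by dynamic light scattering at 826.6 nm, detector at 90°, 100% laser power. Values are averages of three or more independent measurements at room temperature.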

A short description of series [4]: Colloidal aggregation in fed state simulated intestinal fluid assessed as colloid radius at 50 uM by dynamic light scattering assay in presence of 1% DMSO. In kind it is physicochemical. The conditions noted are these: simulated gi fluid. In a few lines:
as §1

A short description of series [5]: Colloidal aggregation in fed state simulated intestinal fluid assessed as colloid radius at 550 uM by dynamic light scattering assay in presence of 2.75% DMSO. The conditions noted are these: simulated gi fluid.
The nature of series [6]: Colloidal aggregation in fed state simulated intestinal fluid by dynamic light scattering assay in presence of 0.25% DMSO. In kind it is physicochemical. The conditions noted are these: simulated gi fluid. In a few lines: as §1
In series [7] the target is T1, Cruzipain. Briefly: Inhibition of Trypanosoma cruzi cruzaine preincubated for 5 mins before substrate addition by fluorescence assay in presence of 0.01% Triton X-100.
Series [8] in a line: Colloidal aggregation in fed state simulated intestinal fluid assessed as colloid radius at 120 uM by dynamic light scattering assay in presence of 1% DMSO. In kind it is physicochemical. The conditions noted are these: simulated gi fluid. The method in brief:
as §1

Series [9] in a line: Colloidal aggregation in fed state simulated intestinal fluid by dynamic light scattering assay in presence of 0.6% DMSO. In kind it is physicochemical. The conditions noted are these: simulated gi fluid. The method in brief: as §1

T1 sequence (P25779 whole entry): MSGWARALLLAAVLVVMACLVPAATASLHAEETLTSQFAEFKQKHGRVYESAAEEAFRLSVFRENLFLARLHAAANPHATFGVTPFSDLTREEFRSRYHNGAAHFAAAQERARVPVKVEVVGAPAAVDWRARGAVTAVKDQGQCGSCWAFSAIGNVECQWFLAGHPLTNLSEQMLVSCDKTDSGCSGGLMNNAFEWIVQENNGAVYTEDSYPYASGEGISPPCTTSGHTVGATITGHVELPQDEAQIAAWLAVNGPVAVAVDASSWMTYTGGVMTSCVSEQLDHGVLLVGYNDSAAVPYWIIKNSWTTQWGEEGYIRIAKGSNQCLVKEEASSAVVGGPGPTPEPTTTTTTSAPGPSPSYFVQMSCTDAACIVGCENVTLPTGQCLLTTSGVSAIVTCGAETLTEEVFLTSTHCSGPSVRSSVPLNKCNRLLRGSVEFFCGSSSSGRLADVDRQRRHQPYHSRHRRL

As to `CCOc1nc2cccc(C(=O)OC(C)OC(=O)OC3CCCCC3)c2n1Cc1ccc(-c2ccccc2-c2nnn[nH]2)cc1` (stereo unspecified) [CANDESARTAN CILEXETIL], the Activity result in series [1] is “Active”; in series [3] it was 550 µM; in series [4], 38.8 nm; in series [5] it was 50.1 nm; in series [6], 50 µM. Moreover, the IC50 was 42 µM against Cruzipain [2] and 168 µM at Cruzipain [7].

For `Cc1ccc(-c2cc(C(F)(F)F)nn2-c2ccc(S(N)(=O)=O)cc2)cc1` [CELECOXIB], the Activity in series [8] is 161.8 nm; in series [9], 120 µM. In addition, the IC50 is 126 µM against Cruzipain [2] and > 400 µM on Cruzipain [7].

As a reminder, the IC50 is the midpoint of a concentration-inhibition curve.
